Results from ChEMBL document CHEMBL1156525, “A small-molecule therapeutic lead for Huntington's disease: preclinical pharmacology and efficacy of C2-8 in the R6/2 transgenic mouse” (Proc Natl Acad Sci U S A, 2007).
The source made the active and inactive calls. The calls are words filed in the database; no cut-off is given here.

Tests used:
Mus musculus [1] = experiment: Toxicity in R6/2 mouse assessed as survival at 200 mg/kg/12 hrs for 4 weeks; format: organism-based; conditions: in vivo
Mus musculus [2] = experiment: Toxicity in R6/2 mouse assessed as body weight at 200 mg/kg/12 hrs for 4 weeks; format: organism-based; conditions: in vivo
Outline: (§1)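 Chronic tolerability study in adult female R6/2 mice (back-crossed onto C57BL/6 × CBA F1), n = 10 per group. Oral gavage twice daily at 50, 100 or 200 mg/kg/12 h for 4 weeks, given as a suspension made fresh daily. Body weight was recorded weekly at the same time of day.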

Mus musculus [3] = experiment: Decrease in striatal nuclear aggregate volume in R6/2 mouse at 200 mg/kg by nucleator method; format: functional; parameters: scale not given: the % may be the effect or the level left
Outline: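 R6/2 mice dosed orally twice daily from 3 weeks of age, perfusion-fixed at 90 days. Floating forebrain sections at the anterior commissure crossing were stained with EM48 (1:2,000) for 2 days, then biotinylated secondary antibody and ABC development. Intranuclear aggregate volume in the striatum measured by the nucleator method. Compared with vehicle-treated R6/2 mice.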

Mus musculus [4] = experiment: Toxicity in R6/2 mouse assessed as survival at 100 mg/kg/12 hrs for 4 weeks; format: organism-based; conditions: in vivo
Mus musculus [5] = experiment: Reduction of decrease in motor dysfunction in R6/2 mouse assessed as improvement in wire-hang endurance at 100 mg/kg/12 hrs after 12.5 weeks; format: functional, organism-based
Outline: (§2)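 Female R6/2 mice dosed by oral gavage at 0, 100 or 200 mg/kg/12 h from 24 days of age. Wire-hang endurance tested at 9.5 and 12.5 weeks: mouse placed on horizontal wire mesh, mesh gently inverted, and time hanging recorded. Three trials per day on three consecutive days, averaged. n = 15; geometric mean ± 95% CI; mixed-model analysis.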

Mus musculus [6] = species on record: Mus musculus; experiment: Reduction of decrease in motor dysfunction in R6/2 mouse assessed as increase in latency to fall at 8 weeks of age by rotarod test; format: functional; parameters: scale not given: the % may be the effect or the level left
Outline: (§3)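 R6/2 mice dosed orally at 0, 100 or 200 mg/kg/12 h from 24 days of age until death. Rotarod latency to fall tested at 5, 8 and 11 weeks of age. n = 15; geometric mean ± 95% CI; mixed-model analysis.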

[7] = Inhibition of opioid receptor
Outline: (§4)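 Screened against a panel of 60 receptors, ion channels and transporters expressed in mammalian brain. Receptor-binding profile reported as IC50.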

Plasma = experiment: Drug concentration in mouse plasma at 25 mg/kg, po after 24 hrs; format: ADME, organism-based; parameters: dose 25 mg/kg, route oral; conditions: in vivo
Outline: (§5)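 Wild-type mice given single oral doses of 5, 10, 25 or 50 mg/kg. Plasma and brain sampled at 1, 4 and 8 h after dosing, and also at 16 and 24 h. Drug measured by HPLC/MS. n = 5; SD. Half-lives derived from the concentration–time course.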

Brain = experiment: Drug concentration in mouse brain at 10 mg/kg, po after 16 hrs; format: ADME, organism-based; parameters: dose 10 mg/kg, route oral; conditions: in vivo; outline: as §5
Mus musculus [8] = experiment: Toxicity in R6/2 mouse assessed as effect on body weight at 100 mg/kg/12 hrs for 4 weeks; format: organism-based; conditions: in vivo; outline: as §1
Mus musculus [9] = experiment: Toxicity in R6/2 mouse assessed as effect on body weight at 50 mg/kg/12 hrs for 4 weeks; format: organism-based; conditions: in vivo
Outline: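 Chronic tolerability study in adult R6/2 mice, n = 10 per group, dosed with 50, 100 or 200 mg/kg/12 h for 4 weeks by oral gavage. Body weight recorded weekly at the same time of day.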

[10] = Half life in po dosed mouse brain; format: ADME, organism-based; outline: as §5
Mus musculus [11] = species on record: Mus musculus; experiment: Reduction of decrease in motor dysfunction in R6/2 mouse assessed as increase in latency to fall at 11 weeks of age by rotarod test; format: functional; parameters: scale not given: the % may be the effect or the level left; outline: as §3
PC-12 = experiment: Inhibition of polyQ aggregation in rat PC12 cells; format: functional, cell-based
[12] = Drug level in mouse cerebral cortex at 50 mg/kg, po administered for 5 days after 5 hrs; format: ADME, organism-based; parameters: dose 50 mg/kg, route oral; conditions: read-out: Drug uptake
Outline: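 Wild-type mice (n = 5) given 50 mg/kg by oral gavage as a suspension for 5 days. Killed 5 h after the last dose. Cortex (20–30 mg) sonicated in acetonitrile/0.4% acetic acid at −10°C, centrifuged, and the supernatant dried and reconstituted in mobile phase. Analysed by LC electrochemical array against a 0.8 μg/ml standard.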

[13] = Lipophilicity, log P of the compound; format: physicochemical; conditions: octanol/water
Mus musculus [14] = species on record: Mus musculus; experiment: Reduction of decrease in motor dysfunction in R6/2 mouse assessed as improvement in wire-hang endurance after 9.5 weeks; format: organism-based; conditions: in vivo, 1596 h; outline: as §2
[15] = target: Sodium-dependent dopamine transporter (Homo sapiens, UniProt Q01959); experiment: Inhibition of DAT; outline: as §4
Sequence of Sodium-dependent dopamine transporter (Q01959 whole entry): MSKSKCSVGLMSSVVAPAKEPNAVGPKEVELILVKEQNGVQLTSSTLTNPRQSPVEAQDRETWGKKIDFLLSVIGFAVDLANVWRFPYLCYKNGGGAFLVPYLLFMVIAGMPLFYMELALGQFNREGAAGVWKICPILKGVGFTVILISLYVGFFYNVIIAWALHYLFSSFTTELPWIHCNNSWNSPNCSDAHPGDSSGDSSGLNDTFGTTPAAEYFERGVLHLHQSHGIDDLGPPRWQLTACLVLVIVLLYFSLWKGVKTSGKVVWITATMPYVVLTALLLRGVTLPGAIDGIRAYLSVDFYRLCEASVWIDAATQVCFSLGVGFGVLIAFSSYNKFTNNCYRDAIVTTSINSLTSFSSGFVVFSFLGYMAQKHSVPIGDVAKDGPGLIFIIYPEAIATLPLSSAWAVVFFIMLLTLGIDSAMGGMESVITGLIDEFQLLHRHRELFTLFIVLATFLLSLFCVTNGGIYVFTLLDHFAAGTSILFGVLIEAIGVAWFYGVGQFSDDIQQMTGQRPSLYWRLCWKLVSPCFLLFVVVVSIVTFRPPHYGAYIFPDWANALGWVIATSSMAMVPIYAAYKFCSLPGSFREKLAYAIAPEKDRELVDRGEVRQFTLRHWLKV

Mus musculus [16] = experiment: Decrease in neuronal atrophy in R6/2 mouse assessed as striatal neuronal cell body volume at 200 mg/kg relative to control; format: functional; parameters: scale not given: the % may be the effect or the level left
Outline: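 Female R6/2 mice given oral gavage twice daily from 3 weeks of age until death or kill. Perfused at 90 days with 2% paraformaldehyde. Every eighth 50 μm thionin-stained section used; striatal neuronal cell body volume estimated stereologically by the nucleator method. n = 10; mean ± SEM; ANOVA versus placebo-treated R6/2 mice.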

Adenosine receptor A3 = target: T1, Adenosine receptor A3 (Homo sapiens, UniProt P0DMS8); experiment: Inhibition of adenosine A3 receptor; outline: as §4
T1 sequence (P0DMS8 whole entry): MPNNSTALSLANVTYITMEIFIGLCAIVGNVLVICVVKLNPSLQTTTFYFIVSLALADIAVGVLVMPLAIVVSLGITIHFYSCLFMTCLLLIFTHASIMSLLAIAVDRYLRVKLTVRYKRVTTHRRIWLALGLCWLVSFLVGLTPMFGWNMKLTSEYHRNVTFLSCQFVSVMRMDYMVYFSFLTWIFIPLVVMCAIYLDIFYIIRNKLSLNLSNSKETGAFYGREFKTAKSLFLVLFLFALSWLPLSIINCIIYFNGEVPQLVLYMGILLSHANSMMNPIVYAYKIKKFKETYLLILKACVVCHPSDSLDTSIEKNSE

[17] = Plasma half life in po dosed mouse; format: ADME, organism-based; outline: as §5

With `O=C(Nc1ccc(Br)cc1)c1cccc(S(=O)(=O)Nc2ccc(Br)cc2)c1` the Activity (Mus musculus [1]) was “Non-toxic”, the Activity (Mus musculus [2]) was “Non-toxic” and the Activity (Mus musculus [3]) was 35%. The Activity (Mus musculus [4]) was “Non-toxic”, the Activity (Mus musculus [5]) was “Active” and the Activity (Mus musculus [6]) was 37%. The IC50 [7] was 2.79 µM, the Cp (Plasma) was less than 3 pmol/g and the Drug uptake (Brain) was less than 15 pmol/g. For the same compound, the Activity (Mus musculus [8]) was “Non-toxic”, the Activity (Mus musculus [9]) was “Non-toxic” and the half-life [10] was 1.6 h. The Activity (Mus musculus [11]) was 43%, the IC50 (PC-12) was 0.05 µM and the concentration at 5 h [12] was 25 µM. For the same compound, the logP [13] was 5.2, the Activity (Mus musculus [14]) was “Active” and the IC50 [15] was 1.7 µM. It also gave an Activity (Mus musculus [16]) of 20%, an IC50 (Adenosine receptor A3) of 5.76 µM and a half-life [17] of 1.5 h.
